Results taken from PubChem BioAssay AID602345 (The Scripps Research Institute Molecular Screening Center, 2012).
Active and inactive are the calls of the source.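 How the source made its calls: active means macrophage DAGL beta lipase probe labeling falls at least half after a 5 mg/kg dose in mice; inactive means 5 mg/kg yields less than half inhibition.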

Molecular target: Diacylglycerol lipase-beta (Mus musculus) (UniProt Q91WC9)
Assay: in vivo DAGLb inhibition in mouse macrophages, late-stage follow-up, in vivo study, gel ABPP, in-gel fluorescence, peritoneal macrophages (AID 602345)
Settings: C57 mice i.p., peritoneal macrophage DAGLb, gel ABPP HT-01
Method in brief: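 Test system – DAGLb in peritoneal macrophage membranes from thioglycollate-elicited C57 mice · Dosing – intraperitoneal 5, 10 or 20 mg/kg in saline/PEG300/ethanol (18/1/1) · Schedule – 4 h in vivo exposure, 30 min probe step at 37 °C · Measured by – SDS-PAGE in-gel fluorescence · Control set – vehicle-dosed mice as uninhibited reference · Repeats – n of 2 mice per group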

Sequence of Diacylglycerol lipase-beta (Mus musculus) (Q91WC9 whole entry, looked up): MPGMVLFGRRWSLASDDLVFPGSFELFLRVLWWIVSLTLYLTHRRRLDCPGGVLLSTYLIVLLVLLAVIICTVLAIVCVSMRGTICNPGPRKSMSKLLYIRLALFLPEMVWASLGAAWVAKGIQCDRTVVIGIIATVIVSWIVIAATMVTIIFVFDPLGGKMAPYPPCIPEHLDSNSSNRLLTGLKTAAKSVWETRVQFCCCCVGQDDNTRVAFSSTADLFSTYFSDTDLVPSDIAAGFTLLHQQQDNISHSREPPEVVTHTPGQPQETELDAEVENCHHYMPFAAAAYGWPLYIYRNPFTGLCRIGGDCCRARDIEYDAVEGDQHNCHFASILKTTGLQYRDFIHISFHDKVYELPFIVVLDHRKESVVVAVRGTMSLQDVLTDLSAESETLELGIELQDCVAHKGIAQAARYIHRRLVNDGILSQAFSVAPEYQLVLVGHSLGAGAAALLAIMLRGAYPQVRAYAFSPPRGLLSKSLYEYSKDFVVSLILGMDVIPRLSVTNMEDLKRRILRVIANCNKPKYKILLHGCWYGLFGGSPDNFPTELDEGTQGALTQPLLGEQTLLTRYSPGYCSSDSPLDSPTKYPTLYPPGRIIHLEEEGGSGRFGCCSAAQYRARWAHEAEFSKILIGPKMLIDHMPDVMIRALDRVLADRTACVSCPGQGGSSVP

Structure (SMILES) | outcome
O=C(N1CCCCC1Cc1ccccc1)n1cc(-c2ccc(-c3ccccc3C(F)(F)F)cc2)nn1 (stereo not drawn) | active
O=C(N1CCCCC1Cc1ccccc1)n1cc(-c2ccc(-c3ccccc3)cc2)nn1 (stereo not drawn) | active
COc1ccccc1-c1ccc(-c2cn(C(=O)N3CCCCC3Cc3ccccc3)nn2)cc1 (stereo not drawn) | active
